# Assay results pooled from the literature.
# Lines come from different studies, so protocols differ.
# Target: Serine/threonine-protein kinase 32B (STK32B, Homo sapiens, UniProt Q9NY57)
Structure (SMILES),assay,setting,remaining binding
O=C(NCCCC1CCCCC1)c1ccc(CNC(=O)c2cnn(-c3ccccc3)c2C(F)(F)F)cc1,"cell-free assay, competition with immobilised ligand",0.1 µM,100%
CC1CCCN1c1nccc(-c2cnn3ncccc23)n1 (stereo not drawn),binding,1 µM,100%
CNC(=O)[C@@H]1CC[C@@H](n2c(-c3ccc4cnccc4c3)nc3ccc(C(=O)NCc4cccc(C(N)=O)c4)cc32)C1,"binding, competition with immobilised ligand",1 µM,100%
O=C(NCCCN1CCOCC1)c1ccc(Nc2nccc(-c3cc4ccccc4s3)n2)cc1,"binding, competition with immobilised ligand",1 µM,100%
COc1cnc(Nc2cccc(S(N)(=O)=O)c2)nc1N1CCN(c2ccccc2)CC1,"binding, competition with immobilised ligand",1 µM,100%
O=C(Nc1cnc(Oc2ccc(F)cc2)nc1)N1CCc2ncccc2[C@@H]1c1ccc(F)cc1,"cell-free assay, competition with immobilised ligand",1 µM,87%
CN(CCCC(F)(F)F)c1nccc(-c2cnn3ncccc23)n1,binding,1 µM,87%
C[C@@H](c1ccc(-n2cnc3c(N)ncnc32)cc1)N1CCc2nn(C)c(Cc3ccccc3)c2C1=O,"binding, competition with immobilised ligand",0.1 µM,99%
CN(C)c1ncc(F)c(-c2cnn3ncccc23)n1,binding,1 µM,100%
Cc1c(NC(=O)c2cc(C(N)=O)nc3cc(F)ccc23)c(C(F)(F)F)nn1Cc1ccc(C#N)cc1,"cell-free assay, competition with immobilised ligand",1 µM,100%
O=C(Nc1c[nH]nc1C(=O)NC1CCNCC1)c1cc(F)cc(F)c1,"binding, competition with immobilised ligand",1 µM,57%
O=C(c1ccc(Nc2nccc(-c3cc4ccccc4s3)n2)cc1)N1CCC(N2CCCC2)CC1,"binding, competition with immobilised ligand",1 µM,100%
CN(C)c1nccc(-c2cnc3ncccn23)n1,binding,1 µM,88%
CC1=C(C#N)[C@@H](c2ccc3[nH]nc(C)c3c2)C(C#N)=C(c2ccc(Cl)cc2)N1,"cell-free assay, competition with immobilised ligand",1 µM,100%
COc1ncc2cc3ccccc3nc2c1C#N,"cell-free assay, competition with immobilised ligand",5 µM,84%
CS(=O)(=O)N1CCCC(NC(=O)[C@H](CCC2CCCCC2)NC(=O)c2ccc(CNC(=O)c3cnc4ccccn34)cc2)C1 (stereo partly drawn),"cell-free assay, competition with immobilised ligand",0.1 µM,93%
O=C(c1ccc(Nc2ncc(Cl)c(-c3ccc(Cl)s3)n2)cc1)N1CCC(N2CCCC2)CC1,"binding, competition with immobilised ligand",1 µM,100%
N[C@@H]1CCN(c2nccc(-c3cnn4ncccc34)n2)C1,binding,1 µM,96%
C[C@@H](c1cccc(C#N)c1)n1cc(Cl)cc(C(N)=O)c1=N,"cell-free assay, competition with immobilised ligand",1 µM,100%
C[C@H]1CCN(c2nccc(-c3cnn4ncccc34)n2)C1,binding,1 µM,100%
Nc1ncc2c(n1)-c1c([nH]c3ccc(C#CC4CC4)cc13)CCCC2,"binding, competition with immobilised ligand",1 µM,100%
